Results: ChEMBL document CHEMBL1143814, “Clinical and pharmacokinetic data support once-daily low-dose boosted saquinavir (1,200 milligrams saquinavir with 100 milligrams ritonavir) in treatment-naive or limited protease inhibitor-experienced human immunodeficiency virus-infected patients” (Antimicrob Agents Chemother, 2007)

How the values were obtained:
Type in all cases: ADME, organism-based
[1] = Cmin in PBMC cellular compartment of HIV infected virological failure patient after 24 hrs; conditions: human, read-out: Cmin
In short: (§1)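 PBMC drug levels, same once-daily saquinavir/ritonavir 1,200/100 mg regimen at steady state, same sampling times. PBMC were isolated from EDTA blood diluted 1:1 in PBS (pH 7.4) by Ficoll density centrifugation and washed twice in PBS. Pellet volume was taken as equal to its weight. Pellets were frozen at −70°C and assayed by HPLC-UV at 215 nm. Analysis was noncompartmental, with the terminal phase from the 12–24 h points.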

[2] = Cmax in HIV infected patient plasma after 24 hrs; conditions: human
In short: (§2)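 Plasma PK at steady state (≥1 month) in HIV patients on once-daily saquinavir 1,200 mg plus ritonavir 100 mg and two NRTIs. EDTA blood was drawn predose and at 2, 4, 6, 8, 12 and 24 h after supervised intake, or as a single 24 ± 0.5 h trough. Plasma was stored at −70°C and assayed by HPLC-UV at 215 nm (LLOQ 40 ng/ml). Parameters were noncompartmental, with the terminal slope from the 12–24 h points.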

[3] = Elimination half life in PBMC cellular compartment of HIV infected virological failure patient after 24 hrs; conditions: human; in short: as §1
[4] = Cmin in HIV infected virological failure patient plasma after 24 hrs; conditions: human, read-out: Cmin; in short: as §2
Homo sapiens [5] = species on record: Homo sapiens; experiment: Ratio of elimination half life in PBMC cellular compartment to plasma in HIV infected virological failure patient
In short: (§3)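 Steady-state study (≥1 month on once-daily saquinavir 1,200 mg + ritonavir 100 mg with two NRTIs). 24-h profile: blood drawn predose and at 2, 4, 6, 8, 12 and 24 h after supervised intake. Plasma was separated, and PBMC were isolated on a Ficoll gradient, weighed, and volume was taken as weight. Saquinavir was measured by HPLC-UV at 215 nm (LLOQ 40 ng/ml). Noncompartmental analysis was used, with terminal slope from the 12–24 h points. Ratio = intracellular/plasma.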

[6] = Ratio of AUC (0 to 24 hrs) in PBMC cellular compartment to plasma in HIV infected virological failure patient; conditions: human, read-out: AUC_ratio; in short: as §3
[7] = Cmin in HIV infected patient plasma after 24 hrs; conditions: human, read-out: Cmin; in short: as §2
[8] = Elimination half life in HIV infected patient plasma after 24 hrs; conditions: human; in short: as §2
[9] = AUC (0 to 24 hrs) in PBMC cellular compartment of HIV infected patient after 24 hrs; set-up: time < 24 hr; conditions: human; in short: as §1
[10] = AUC (0 to 24 hrs) in HIV infected virological failure patient plasma; set-up: time < 24 hr; conditions: human; in short: as §3
[11] = Ratio of Cmin in PBMC cellular compartment to plasma in HIV infected patient; conditions: human, read-out: Cmin_ratio
In short: (§4)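 Trough (Cmin) saquinavir was sampled at steady state on once-daily 1,200/100 mg saquinavir/ritonavir, either as the 24-h point of the full profile or as a single sample 24 ± 0.5 h postdose. Plasma and Ficoll-isolated PBMC (volume from weight) were assayed by HPLC-UV at 215 nm (LLOQ 40 ng/ml). Ratio = intracellular/plasma concentration.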

[12] = AUC (0 to 24 hrs) in HIV infected patient plasma after 24 hrs; set-up: time < 24 hr; conditions: human; in short: as §2
[13] = Cmax in PBMC cellular compartment of HIV infected virological failure patient after 24 hrs; conditions: human; in short: as §1
[14] = Ratio of AUC (0 to 24 hrs) in PBMC cellular compartment to plasma in HIV infected patient; conditions: human, read-out: AUC_ratio; in short: as §3
Homo sapiens [15] = species on record: Homo sapiens; experiment: Ratio of elimination half life in PBMC cellular compartment to plasma in HIV infected patient; in short: as §3
[16] = AUC (0 to 24 hrs) in PBMC cellular compartment of HIV infected virological failure patient; set-up: time < 24 hr; conditions: human; in short: as §1
Homo sapiens [17] = species on record: Homo sapiens; experiment: Ratio of Cmax in PBMC cellular compartment to plasma in HIV infected patient; in short: as §3
[18] = Elimination half life in PBMC cellular compartment of HIV infected patient after 24 hrs; conditions: human; in short: as §1
[19] = Cmax in HIV infected virological failure patient plasma after 24 hrs; conditions: human; in short: as §2
Homo sapiens [20] = species on record: Homo sapiens; experiment: Ratio of Cmax in PBMC cellular compartment to plasma in HIV infected virological failure patient; in short: as §3
[21] = Ratio of Cmin in PBMC cellular compartment to plasma in HIV infected virological failure patient; conditions: human, read-out: Cmin_ratio; in short: as §4
[22] = Elimination half life in HIV infected virological failure patient plasma after 24 hrs; conditions: human; in short: as §2
[23] = in the assay text read “HIV infected patient” for “HIV infected virological failure patient”

- concentration at 24 h [1, 23]: 996 ng/mL
- concentration at 24 h [1]: 1220 ng/mL
- Cmax [2]: 3670 ng/mL
- half-life [3]: 10.9 h
- concentration at 24 h [4]: 384 ng/mL
- t1/2_ratio (Homo sapiens [5]): 1.5
- Kp [6]: 3.53
- concentration at 24 h [7]: 431 ng/mL
- half-life [8]: 8.25 h
- AUC(0-t) at 24 h [9]: 99500 ng·h/mL
- AUC(0-t) at 24 h [10]: 35300 ng·h/mL
- Kp [11]: 2.39
- AUC(0-t) at 24 h [12]: 34300 ng·h/mL
- Cmax [13]: 15200 ng/mL
- Cmax [13, 23]: 10100 ng/mL
- Kp [14]: 2.75
- t1/2_ratio (Homo sapiens [15]): 1.5
- AUC(0-t) at 24 h [16]: 132000 ng·h/mL
- Cmax_ratio (Homo sapiens [17]): 2.75 (null)
- half-life [18]: 12.5 h
- Cmax [19]: 3320 ng/mL
- Cmax_ratio (Homo sapiens [20]): 4.46 (null)
- Kp [21]: 3.01
- half-life [22]: 8.51 h
Structure (SMILES): CC(C)(C)NC(=O)[C@@H]1C[C@@H]2CCCC[C@@H]2CN1C[C@@H](O)[C@H](Cc1ccccc1)NC(=O)[C@H](CC(N)=O)NC(=O)c1ccc2ccccc2n1 [SAQUINAVIR]
